Assay results taken from ChEMBL document CHEMBL5252523, “Searching for New Leads for Tuberculosis: Design, Synthesis, and Biological Evaluation of Novel 2-Quinolin-4-yloxyacetamides” (J Med Chem, 2016).
Converted amounts (≈) assume the structure as drawn.

Experiments:
[1] = Chromatographic hydrophobicity index, log D of the compound in phosphate buffer at pH 7.4 by UV-HPLC analysis; type: physicochemical
[2] = Kinetic aqueous solubility of compound in phosphate buffer at pH 7.4 incubated for 1 hrs by CLND assay; type: physicochemical; conditions: read-out: Kinetic_solubility
[3] = Cytotoxicity against human HepG2 cells assessed as cell growth inhibition incubated for 48 hrs by CellTiter-Glo reagent based analysis; type: toxicity
Summary of the method: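 HepG2 cells kept in Eagle's MEM with 10% heat-inactivated FBS, 1% NEAA and penicillin/streptomycin, seeded at ~3000 cells/well onto pre-dispensed compound. Incubation was 48 h at 37 °C, 5% CO2. Plates were equilibrated to room temperature, CellTiter-Glo was added, and ATP luminescence was read after 10 min as the viability read-out.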

[4] = Artificial membrane permeability of the compound incubated for 3 hrs by HPLC analysis; type: ADME; conditions: PAMPA, read-out: permeability
[5] = tested on: Mycobacterium tuberculosis; experiment: Antimycobacterial activity against Mycobacterium tuberculosis H37Rv ATCC 25618 assessed as inhibition of microbial growth incubated for 6 days by resazurin based assay; type: functional; conditions: H37Rv ATCC 25618, 144 h, time 6 day
Summary of the method: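 Ten two-fold dilutions made in neat DMSO, tested in Middlebrook 7H9 with the H37Rv inoculum. Controls: isoniazid from 4 μg/ml as positive control; rifampicin 1 μM as no-growth control. Plates sat sealed at 37 °C without shaking for 6 days.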

| SMILES | chromatographic logD [1] | solubility kinetic at 1 h [2] | IC50 at 48 h [3] | Papp at 3 h [4] | MIC [5] |
| --- | --- | --- | --- | --- | --- |
| COc1ccc2nc(C)cc(OCc3ccc4ccccc4n3)c2c1 | 5.48 | 21 µM (≈ 6.94 µg/mL) | 31.6 µM | 47 ×10⁻⁶ cm/s | 32 µM |
| COc1ccc2nc(C)cc(OCC(=O)Nc3cccnc3)c2c1 | 2.46 | 32 µM (≈ 10.3 µg/mL) | > 100 µM | 33 ×10⁻⁶ cm/s | 62.5 µM |
| COc1cccc(NC(=O)COc2cc(C)nc3ccc(OC)cc23)c1 | 4.49 | 35 µM (≈ 12.3 µg/mL) | > 100 µM | 47 ×10⁻⁶ cm/s | 6.4 µM |
| COc1ccc2nc(C)cc(OCC(=O)Nc3ccncn3)c2c1 | 2.53 | 27.5 µM (≈ 8.92 µg/mL) | > 100 µM | 52.5 ×10⁻⁶ cm/s | > 250 µM |
| COc1ccc2nc(C)cc(OCC(=O)NNC(=O)c3ccncc3)c2c1 | 1.48 | ≥ 375 µM | > 100 µM | 3.3 ×10⁻⁶ cm/s | 62 µM |
| CSc1ccc2nc(C)cc(OCC(=O)Nc3cc(C)cc(C)c3)c2c1 | 6.42 | 3 µM (≈ 1.1 µg/mL) | > 100 µM | – | > 125 µM |
| Cc1cc(C)cc(NC(=O)COc2cc(C)nc3ccccc23)c1 | 5.39 | 55 µM (≈ 17.6 µg/mL) | > 100 µM | 37 ×10⁻⁶ cm/s | 24 µM |
| COc1ccc2nc(C)cc(OCC(=O)Nc3c(C)cccc3C)c2c1 | 4.55 | 112 µM (≈ 39.2 µg/mL) | > 100 µM | 63 ×10⁻⁶ cm/s | 125 µM |
| Cc1cc(C)cc(NC(=O)COc2cc(C)nc3ccc(OC(F)(F)F)cc23)c1 | 6.79 | – | > 100 µM | < 3 ×10⁻⁶ cm/s | > 250 µM |
| Cc1cc(C)cc(NC(=O)COc2cc(C(F)(F)F)nc3ccc(OC(F)(F)F)cc23)c1 | 7.96 | 34 µM (≈ 15.6 µg/mL) | > 100 µM | < 0.3 ×10⁻⁶ cm/s | > 250 µM |
| COc1ccc2nc(C)cc(OCC(=O)Nc3ccncc3)c2c1 | 2.5 | 91.5 µM (≈ 29.6 µg/mL) | > 100 µM | 56 ×10⁻⁶ cm/s | > 250 µM |
| COc1ccc2nc(C)cc(OCC(=O)Nc3noc(C)c3C)c2c1 | 3.3 | 196 µM (≈ 66.7 µg/mL) | > 100 µM | 62.5 ×10⁻⁶ cm/s | 187 µM |
| COc1ccc2nc(C)cc(OCC(=O)Nc3ccccn3)c2c1 | 3.49 | 29 µM (≈ 9.38 µg/mL) | > 100 µM | 48 ×10⁻⁶ cm/s | 15.7 µM |
| COc1ccc2nc(C)cc(OCC(=O)Nc3ccc(Br)c(C)c3)c2c1 | 5.95 | < 1 µM | 15.8 µM | – | 3.9 µM |
| COc1ccc2nc(C)cc(OCC(=O)N(C)c3cc(C)cc(C)c3)c2c1 | 5.47 | 373 µM (≈ 136 µg/mL) | 50.1 µM | 30 ×10⁻⁶ cm/s | 109 µM |
| COc1ccc2nc(C)cc(OCC(=O)NCc3cc(C)cc(C)c3)c2c1 | 5.25 | 92 µM (≈ 33.5 µg/mL) | > 100 µM | < 0.3 ×10⁻⁶ cm/s | 31 µM |
| COc1cc2nc(C)cc(OCC(=O)Nc3cc(C)cc(C)c3)c2cc1OC | 4.84 | – | 10 µM | 60.5 ×10⁻⁶ cm/s | > 250 µM |
| COc1ccc2nc(C)cc(OCC(=O)Nc3cc(C)c(OC)c(C)c3)c2c1 | 4.99 | 17 µM (≈ 6.47 µg/mL) | 7.94 µM | 32 ×10⁻⁶ cm/s | 1 µM |
| CCOc1ccc2nc(C)cc(OCC(=O)Nc3cc(C)cc(C)c3)c2c1 | 5.98 | – | > 100 µM | < 3 ×10⁻⁶ cm/s | > 250 µM |
| Cc1cc(C)cc(NC(=O)COc2cc(C(F)(F)F)nc3c(C(F)(F)F)cccc23)c1 | 7.73 | < 1 µM | > 100 µM | < 1 ×10⁻⁶ cm/s | > 250 µM |
| COc1ccc2nc(C)cc(NC(=O)C(=O)Nc3cc(C)cc(C)c3)c2c1 | 6.47 | 10 µM (≈ 3.63 µg/mL) | > 100 µM | – | > 125 µM |
| Cc1cc(C)cc(NC(=O)COc2cc(C)nc3ccc(F)cc23)c1 | 5.79 | 28 µM (≈ 9.47 µg/mL) | 63.1 µM | 31 ×10⁻⁶ cm/s | 15.6 µM |
| COc1ccc2nc(C)c(NC(=O)C(=O)Nc3cc(C)cc(C)c3)c(O)c2c1 | 3.76 | 10 µM (≈ 3.79 µg/mL) | > 100 µM | – | > 125 µM |
| CCCc1cc(OCC(=O)Nc2cc(C)cc(C)c2)c2cc(OC)ccc2n1 | 6.44 | 12 µM (≈ 4.54 µg/mL) | 12.6 µM | – | > 250 µM |
